The target in test [1] is T1, Adrenergic receptor alpha-1 (Rattus norvegicus, UniProt P15823+P23944+P43140).
T1 sequence (P15823 whole entry): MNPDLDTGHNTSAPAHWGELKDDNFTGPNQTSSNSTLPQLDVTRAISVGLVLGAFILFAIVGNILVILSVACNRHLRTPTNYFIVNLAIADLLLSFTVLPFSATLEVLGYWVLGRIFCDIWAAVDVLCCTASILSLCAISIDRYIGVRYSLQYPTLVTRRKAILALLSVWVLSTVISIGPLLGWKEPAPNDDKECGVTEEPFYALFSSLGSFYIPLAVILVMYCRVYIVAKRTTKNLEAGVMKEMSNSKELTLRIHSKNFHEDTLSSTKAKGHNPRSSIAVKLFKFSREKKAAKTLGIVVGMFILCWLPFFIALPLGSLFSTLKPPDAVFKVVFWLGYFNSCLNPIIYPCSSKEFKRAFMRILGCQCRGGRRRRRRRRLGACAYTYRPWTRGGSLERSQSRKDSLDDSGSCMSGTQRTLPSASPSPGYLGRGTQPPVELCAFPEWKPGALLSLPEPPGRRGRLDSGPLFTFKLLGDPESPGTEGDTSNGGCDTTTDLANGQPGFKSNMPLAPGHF
T1 sequence (P23944 whole entry): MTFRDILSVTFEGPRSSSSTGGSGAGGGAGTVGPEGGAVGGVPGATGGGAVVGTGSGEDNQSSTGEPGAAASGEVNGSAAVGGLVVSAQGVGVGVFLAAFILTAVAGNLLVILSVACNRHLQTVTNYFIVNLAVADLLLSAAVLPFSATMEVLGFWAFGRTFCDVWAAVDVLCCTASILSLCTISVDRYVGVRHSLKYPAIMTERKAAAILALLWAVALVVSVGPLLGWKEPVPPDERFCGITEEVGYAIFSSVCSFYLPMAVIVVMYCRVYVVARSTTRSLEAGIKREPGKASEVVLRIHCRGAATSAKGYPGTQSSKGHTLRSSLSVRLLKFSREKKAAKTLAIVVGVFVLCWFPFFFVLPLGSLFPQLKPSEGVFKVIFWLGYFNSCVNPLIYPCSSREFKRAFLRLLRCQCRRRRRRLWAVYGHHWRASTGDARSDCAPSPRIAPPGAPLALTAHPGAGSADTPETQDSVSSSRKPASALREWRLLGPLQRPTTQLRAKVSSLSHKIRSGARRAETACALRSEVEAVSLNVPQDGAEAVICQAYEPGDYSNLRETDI
T1 sequence (P43140 whole entry): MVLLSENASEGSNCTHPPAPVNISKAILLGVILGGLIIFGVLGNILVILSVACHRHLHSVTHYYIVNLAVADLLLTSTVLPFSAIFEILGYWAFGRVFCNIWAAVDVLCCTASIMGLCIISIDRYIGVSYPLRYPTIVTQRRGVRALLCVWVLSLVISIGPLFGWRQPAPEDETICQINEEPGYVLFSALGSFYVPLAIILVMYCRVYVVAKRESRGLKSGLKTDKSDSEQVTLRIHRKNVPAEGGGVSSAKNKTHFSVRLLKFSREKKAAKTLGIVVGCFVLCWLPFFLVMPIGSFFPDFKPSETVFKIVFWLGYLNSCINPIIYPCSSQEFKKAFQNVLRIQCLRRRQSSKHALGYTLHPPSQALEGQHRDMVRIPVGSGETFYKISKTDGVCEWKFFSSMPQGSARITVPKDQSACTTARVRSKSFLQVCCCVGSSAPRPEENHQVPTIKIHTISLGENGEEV
The test can be described thus: Compound was tested for the inhibition of [3H]prazosin binding […] adrenergic receptor of crude rat brain membrane.

Test [2] deals with T2, Adrenergic receptor alpha-2 (Rattus norvegicus, UniProt P22086+P19328+P22909).
T2 sequence (P22086 whole entry): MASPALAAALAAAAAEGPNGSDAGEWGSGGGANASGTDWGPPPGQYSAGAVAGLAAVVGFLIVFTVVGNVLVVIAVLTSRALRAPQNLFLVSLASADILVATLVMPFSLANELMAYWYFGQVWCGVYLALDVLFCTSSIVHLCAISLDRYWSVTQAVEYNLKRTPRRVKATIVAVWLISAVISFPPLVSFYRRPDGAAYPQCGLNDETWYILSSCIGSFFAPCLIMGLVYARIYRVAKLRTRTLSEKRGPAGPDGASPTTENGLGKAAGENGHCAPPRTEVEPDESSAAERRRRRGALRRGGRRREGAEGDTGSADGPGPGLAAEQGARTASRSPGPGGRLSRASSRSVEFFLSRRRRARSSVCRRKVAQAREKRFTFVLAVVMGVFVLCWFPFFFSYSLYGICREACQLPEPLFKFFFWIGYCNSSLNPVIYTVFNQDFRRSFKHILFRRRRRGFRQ
T2 sequence (P19328 whole entry): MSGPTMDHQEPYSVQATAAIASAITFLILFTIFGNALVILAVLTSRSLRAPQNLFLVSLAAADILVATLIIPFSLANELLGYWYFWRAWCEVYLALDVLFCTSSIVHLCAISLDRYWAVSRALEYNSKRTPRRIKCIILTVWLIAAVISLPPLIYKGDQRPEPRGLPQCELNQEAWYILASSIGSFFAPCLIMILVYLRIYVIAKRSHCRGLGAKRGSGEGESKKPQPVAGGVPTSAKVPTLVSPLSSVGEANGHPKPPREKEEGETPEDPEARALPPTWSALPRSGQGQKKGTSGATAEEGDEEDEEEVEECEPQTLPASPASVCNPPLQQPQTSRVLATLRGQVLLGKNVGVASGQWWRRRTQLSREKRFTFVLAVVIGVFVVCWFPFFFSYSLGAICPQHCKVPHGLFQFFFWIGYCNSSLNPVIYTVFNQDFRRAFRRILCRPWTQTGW
T2 sequence (P22909 whole entry): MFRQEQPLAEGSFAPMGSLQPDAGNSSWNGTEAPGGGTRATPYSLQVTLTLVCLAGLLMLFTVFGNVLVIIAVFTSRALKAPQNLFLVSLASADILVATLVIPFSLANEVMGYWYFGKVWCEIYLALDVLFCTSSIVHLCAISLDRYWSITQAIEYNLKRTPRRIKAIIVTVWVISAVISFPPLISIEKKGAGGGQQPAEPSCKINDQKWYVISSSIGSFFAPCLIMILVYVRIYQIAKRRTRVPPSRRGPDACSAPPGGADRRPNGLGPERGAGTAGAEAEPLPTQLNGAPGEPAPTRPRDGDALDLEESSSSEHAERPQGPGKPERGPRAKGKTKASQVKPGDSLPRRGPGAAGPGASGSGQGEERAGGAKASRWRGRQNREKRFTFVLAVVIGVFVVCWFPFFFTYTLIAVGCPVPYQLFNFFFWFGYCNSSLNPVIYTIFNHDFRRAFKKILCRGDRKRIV
The test can be described thus: Compound was tested for the inhibition of [3H]clonidine binding Alpha-2 adrenergic receptor of crude rat brain membrane.

For test [3], the system named is Rattus norvegicus. Nature of the test: Delta BP refers to oral hypotensive activity of compound which is evaluated at 4 hr and 24 hr in restrained, normotensive conscious rats at a dose of 50 mg/kg; -11/-16. Type of test: functional. The essentials:
(§1)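 Female Sprague-Dawley rats, normotensive, restrained in a towel. Blood pressure was read directly via chronic indwelling aortic cannulas exteriorized at the nape, before and 4 and 24 h after an oral dose suspended in carboxymethylcellulose (10 mL/kg). Values from two animals were averaged at each time; a mean change of at least 5 mmHg was taken as significant (p < 0.05).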

For test [4], the system named is Rattus norvegicus. The test can be described thus: Delta BP refers to oral hypotensive activity of compound which is evaluated at 4 hr and 24 hr in restrained, normotensive conscious rats at a dose of 50 mg/kg; -24/-5. Type of test: functional. The essentials: as §1
Test [5] deals with Rattus norvegicus. The test can be described thus: Delta BP refers to oral hypotensive activity of compound which is evaluated at 4 hr and 24 hr in restrained, normotensive conscious rats at a dose of 50 mg/kg; -19/-19. The class given is functional. The essentials:
as §1

Test [6] relates to Rattus norvegicus. The test can be described thus: Delta BP refers to oral hypotensive activity of compound which is evaluated at 4 hr and 24 hr in restrained, normotensive conscious rats at a dose of 50 mg/kg; -16/-10. Type of test: functional. To be noted: dose 15 mg/kg, in the assay text read “dose of 15 mg/kg” for “dose of 50 mg/kg”. The essentials: as §1
The subject of test [7] is Rattus norvegicus. Nature of the test: Delta BP refers to oral hypotensive activity of compound which is evaluated at 4 hr and 24 hr in restrained, normotensive conscious rats at a dose of 50 mg/kg; -17/-9. The class given is functional. The essentials:
as §1

The test system of test [8] is Rattus norvegicus. Nature of the test: Delta BP refers to oral hypotensive activity of compound which is evaluated at 4 hr and 24 hr in restrained, normotensive conscious rats at a dose of 15 mg/kg; -24/-5. The class given is functional. The essentials: as §1
Test [9] concerns Rattus norvegicus. Nature of the test: Delta BP refers to oral hypotensive activity of compound which is evaluated at 4 hr and 24 hr in restrained, normotensive conscious rats at a dose of 50 mg/kg; -26/-21. Type of test: functional. The essentials:
as §1

Test [10] deals with Rattus norvegicus. Nature of the test: Delta BP refers to oral hypotensive activity of compound which is evaluated at 4 hr and 24 hr in restrained, normotensive conscious rats at a dose of 50 mg/kg; -13/-10. The class given is functional. The essentials:
as §1

The test system of test [11] is Rattus norvegicus. Nature of the test: Delta BP refers to oral hypotensive activity of compound which is evaluated at 4 hr and 24 hr in restrained, normotensive conscious rats at a dose of 50 mg/kg; -17/-20. Type of test: functional. The essentials:
as §1

Test [12] concerns Rattus norvegicus. The test can be described thus: Delta BP refers to oral hypotensive activity of compound which is evaluated at 4 hr and 24 hr in restrained, normotensive conscious rats at a dose of 15 mg/kg; -13/-14. The class given is functional. The essentials: as §1
Test [13] deals with Rattus norvegicus. The test can be described thus: Delta BP refers to oral hypotensive activity of compound which is evaluated at 4 hr and 24 hr in restrained, normotensive conscious rats at a dose of 50 mg/kg; -12/-5. Type of test: functional. The essentials:
as §1

Test [14] deals with Rattus norvegicus. The test can be described thus: Delta BP refers to oral hypotensive activity of compound which is evaluated at 4 hr and 24 hr in restrained, normotensive conscious rats at a dose of 50 mg/kg; 1/0. Type of test: functional. The essentials:
as §1

By Ki is commonly meant the dissociation constant of the complex between target and ligand, obtained from inhibition or displacement. A higher Ki goes with a looser hold on the target. Turning to `COc1cc2c(cc1OC)C(CCN1CCN(c3ccc(F)cc3)CC1)OCCC2` (centres undefined), the Ki in [1] is 4 nM; in [2], 307 nM. As for `COc1cc2c(cc1OC)C(C)(CCCN1CCN(c3ccccn3)CC1)OCC2` (centres undefined), the Delta blood pressure in test [3] is given as -11 mmHg. Compound `COc1cc2c(cc1OC)C(CN1CCN(c3ccccc3C)CC1)OCC2` (centres undefined) came in with a Delta blood pressure in test [4] of -24 mmHg. With `COc1cc2c(cc1OC)C(CCCN1CCN(c3ccccc3)CC1)(c1ccc(F)cc1)OCC2` (centres undefined), the Delta blood pressure in test [5] is reported as -19 mmHg; in [6] it was -16 mmHg.

The compound `COc1cc2c(cc1OC)C(C)(CCN1CCN(c3ccccc3)CC1)OCC2` (centres undefined) yielded a Delta blood pressure in [7] of -17 mmHg.

As for `COc1cc2c(cc1OC)C(C)(CCCN1CCN(c3ccccc3C)CC1)OCC2` (centres undefined), the results for the Delta blood pressure in [8] and in test [9] were -24 mmHg and -26 mmHg, respectively. In test [10], `COc1cc2c(cc1OC)C(CCN1CCN(c3ccccc3)CC1)OCC2` (centres undefined) had a Delta blood pressure of -13 mmHg. With `COc1cc2c(cc1OC)C(CCN1CCN(c3ccccc3C)CC1)OC(C)(C)C2` (centres undefined), the Delta blood pressure in test [11] is recorded as -17 mmHg. For `COc1cc2c(cc1OC)C(CCN1CCN(c3ccccn3)CC1)OCC2` (centres undefined), the Delta blood pressure is on record as -13 mmHg in test [12] and -12 mmHg in test [13].

`COc1cc2c(cc1OC)C(CCN1CCN(c3cccc(Cl)c3)CC1)OCC2` (centres undefined) registered a Delta blood pressure in test [14] of 1 mmHg.

The values above are taken from ChEMBL document CHEMBL1122179, “1-(alkylamino)isochromans: hypotensives with peripheral and central activities” (J Med Chem, 1982).
